Source: ChEMBL document CHEMBL4400542, “Epidermal Growth Factor Receptor-Targeted Multifunctional Photosensitizers for Bladder Cancer Imaging and Photodynamic Therapy” (J Med Chem, 2019)
Calls of active or inactive are those of the source. The rule behind the calls is not given here.

Assays:
[1] = Drug accumulation in lysosomes of human UM-UC-3 cells at 500 nM formulated with 1% tween 80 solution after 24 hrs by lysosphere green based fluorimetry; assay type: ADME, subcellular, Lysosome; settings: umuc3, 24 h, 0.5 µM
UMUC3 [2] = test: Induction of apoptosis in human UM-UC-3 cells assessed as increase in apoptotic cells at 1 uM in absence of light by Annexin V/propidium iodide-staining based flow cytometry; assay type: cell-based; settings: umuc3, 1 µM
[3] = Drug uptake in human UM-UC-3 cells assessed as increase in gray value intensity at 1 uM pretreated for 24 hrs followed by compound washout and measured after 4 hrs by Hoechst 33342 staining based fluorescence microscopy; assay type: ADME, cell-based; settings: umuc3, 4 h
Method in brief: (§1)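 Cells pre-incubated 24 h with free erlotinib before PS addition. Legend describes PS at 1 uM or erlotinib at 3 uM for 4 h, then three warm PBS washes. Imaged by fluorescence microscopy; grey value per field normalized to cell count, triplicate wells, each imaged in triplicate.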

UMUC3 [4] = test: Induction of oxidative stress in human UM-UC-3 cells assessed as increase in ROS production at 1 uM in presence of 1 J/cm2 light irradiation and measured at 20 min post light exposure by DCFDA-fluorescence based assay relative to control; assay type: functional
Method in brief: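 UMUC3 cells at 10k per well; after 24 h, PS added at 1 µM for 24 h (Tween80 formulation). DCFDA 1 µM for 20 min, fluorescence read (ex 492, em 517). Then 665 nm light, 1 J total at 3.2 mW/cm2, and read again. No-DCFDA background subtracted; 0.05% H2O2 control wells.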

UMUC3 [5] = test: Photo-activated cytotoxicity against human UM-UC-3 cells assessed as reduction in cell viability preincubated for 24 hrs followed by 1 J/cm2 light irradiation and measured after 48 hrs formulated with 2% pluronic F-127 solution by MTT assay; assay type: functional, cell-based; settings: UMUC3, light or radiation study
Method in brief: (§2)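 Cells plated at 10k per well, allowed 24 h to adhere, then PS added in two-fold dilutions from 1 µM top for 24 h. Irradiated at 665 nm, 1.0 J/cm2 at 3.2 mW/cm2. Viability by MTT 48 h after PDT: about 2 h incubation, formazan dissolved in DMSO, absorbance at 570 nm.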

[6] = target: Epidermal growth factor receptor (Homo sapiens) (UniProt P00533); test: Inhibition of EGFR autophosphorylation at Ty1068 in human UM-UC-3 cells at 100 nM followed by PDT and measured after 24 hrs by Western blot analysis; assay type: cell-based
Sequence of Epidermal growth factor receptor (Homo sapiens) (P00533 whole entry): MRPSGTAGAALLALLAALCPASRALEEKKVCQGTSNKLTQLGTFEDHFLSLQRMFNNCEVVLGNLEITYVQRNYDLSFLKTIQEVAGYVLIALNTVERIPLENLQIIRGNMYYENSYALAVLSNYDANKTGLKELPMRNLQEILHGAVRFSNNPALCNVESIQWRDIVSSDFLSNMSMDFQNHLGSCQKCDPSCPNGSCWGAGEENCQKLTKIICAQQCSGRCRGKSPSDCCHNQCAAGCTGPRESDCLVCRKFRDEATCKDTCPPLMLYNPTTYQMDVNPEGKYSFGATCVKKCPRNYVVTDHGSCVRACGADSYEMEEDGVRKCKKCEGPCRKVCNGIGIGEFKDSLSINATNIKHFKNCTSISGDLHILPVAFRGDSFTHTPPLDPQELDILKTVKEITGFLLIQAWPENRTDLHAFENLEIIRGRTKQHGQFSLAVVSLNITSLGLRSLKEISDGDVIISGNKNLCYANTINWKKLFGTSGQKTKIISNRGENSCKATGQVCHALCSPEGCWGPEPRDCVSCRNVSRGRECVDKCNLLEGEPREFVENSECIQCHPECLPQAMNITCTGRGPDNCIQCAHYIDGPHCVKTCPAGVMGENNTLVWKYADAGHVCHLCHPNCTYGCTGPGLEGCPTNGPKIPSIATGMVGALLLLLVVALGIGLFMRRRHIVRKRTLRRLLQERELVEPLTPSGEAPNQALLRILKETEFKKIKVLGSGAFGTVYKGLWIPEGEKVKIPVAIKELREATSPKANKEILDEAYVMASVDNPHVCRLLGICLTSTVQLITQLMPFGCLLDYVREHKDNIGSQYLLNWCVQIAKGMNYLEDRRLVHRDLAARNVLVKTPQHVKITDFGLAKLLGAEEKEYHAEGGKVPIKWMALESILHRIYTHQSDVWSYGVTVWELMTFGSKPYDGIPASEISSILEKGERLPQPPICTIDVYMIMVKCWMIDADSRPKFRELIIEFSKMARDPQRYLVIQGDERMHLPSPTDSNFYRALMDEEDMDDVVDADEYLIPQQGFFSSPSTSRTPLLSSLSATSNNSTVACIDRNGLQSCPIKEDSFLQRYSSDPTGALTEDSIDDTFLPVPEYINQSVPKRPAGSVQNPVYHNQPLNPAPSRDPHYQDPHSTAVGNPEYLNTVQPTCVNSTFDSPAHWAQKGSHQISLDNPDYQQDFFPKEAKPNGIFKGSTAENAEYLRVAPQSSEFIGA

[7] = Drug accumulation in human T24 cells at 500 nM formulated with 1% tween 80 solution after 24 hrs by CARY-fluorimetry; assay type: ADME, cell-based; settings: t-24, 24 h, 0.5 µM
[8] = Drug accumulation in human UM-UC-3 cells at 500 nM formulated with 2% pluronic F-127 solution after 24 hrs by CARY-fluorimetry; assay type: ADME, cell-based; settings: umuc3, 24 h, 0.5 µM
T-24 [9] = test: Photo-activated cytotoxicity against human T24 cells assessed as reduction in cell viability preincubated for 24 hrs followed by 1 J/cm2 light irradiation and measured after 48 hrs formulated with 2% pluronic F-127 solution by MTT assay; assay type: functional, cell-based; settings: T-24, light or radiation study; method in brief: as §2
T-24 [10] = test: Induction of apoptosis in human T24 cells assessed as increase in apoptotic cells at 1 uM in absence of light by Annexin V/propidium iodide-staining based flow cytometry; assay type: cell-based; settings: t-24, 1 µM
[11] = Drug accumulation in mitochondria of human T24 cells at 500 nM formulated with 1% tween 80 solution after 24 hrs by mitotracker red based fluorimetry; assay type: ADME; settings: t-24, 24 h, 0.5 µM
[12] = Induction of singlet oxygen generation in deaerated toluene at 670 nm assessed as singlet decay life time by femtosecond transient absorption spectroscopy; assay type: functional
[13] = Induction of singlet oxygen generation in deaerated toluene at 670 nm assessed as rate of singlet decay by femtosecond transient absorption spectroscopy; assay type: functional
[14] = Drug accumulation in human T24 cells at 500 nM formulated with 2% pluronic F-127 solution after 24 hrs by CARY-fluorimetry; assay type: ADME, cell-based; settings: t-24, 24 h, 0.5 µM
[15] = target: Epidermal growth factor receptor (Homo sapiens) (UniProt P00533); test: Inhibition of EGFR autophosphorylation at Ty1068 in human UM-UC-3 cells at 1 uM followed by PDT and measured after 24 hrs by Western blot analysis; assay type: cell-based
[16] = Drug accumulation in human UM-UC-3 cells at 500 nM formulated with 1% tween 80 solution after 24 hrs by CARY-fluorimetry; assay type: ADME, cell-based; settings: umuc3, 24 h, 0.5 µM
[17] = Drug accumulation in lysosomes of human UM-UC-3 cells at 500 nM formulated with 2% pluronic F-127 solution after 24 hrs by lysosphere green based fluorimetry; assay type: ADME, subcellular, Lysosome; settings: umuc3, 24 h, 0.5 µM
[18] = target: Epidermal growth factor receptor (Homo sapiens) (UniProt P00533); test: Inhibition of EGFR autophosphorylation at Ty1068 in human T24 cells at 1 uM followed by PDT and measured after 24 hrs by Western blot analysis; assay type: cell-based
[19] = Drug uptake in human UM-UC-3 cells assessed as increase in gray value intensity at 500 nM after 48 hrs in presence of gleevec by Hoechst 33342 staining based fluorescence microscopy; assay type: ADME, cell-based; settings: umuc3, 24 h, 0.5 µM, in the assay text read “after 24 hrs” for “after 48 hrs”
Method in brief: (§3)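 Cells plated at 100k per well, grown to 80% confluency, refreshed, then incubated 24 h with PS at 500 nM with or without Gleevec 5 µM. Washed twice with PBS, Hoechst 33342 added, imaged by fluorescence microscopy; grey value normalized to cell number, triplicate groups and images.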

[20] = Drug accumulation in mitochondria of human T24 cells at 500 nM formulated with 2% pluronic F-127 solution after 24 hrs by mitotracker red based fluorimetry; assay type: ADME; settings: t-24, 24 h, 0.5 µM
[21] = Stability at -20 degC for 2 months; assay type: physicochemical; settings: 1461 h
Method in brief: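 Formulated PS stored at -4 °C or -20 °C for two months; checked for precipitation and pH change.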

[22] = Drug accumulation in lysosomes of human T24 cells at 500 nM formulated with 2% pluronic F-127 solution after 24 hrs by lysosphere green based fluorimetry; assay type: ADME, subcellular, Lysosome; settings: t-24, 24 h, 0.5 µM
[23] = Drug uptake in human T24 cells assessed as increase in gray value intensity at 1 uM pretreated for 24 hrs followed by compound washout and measured after 4 hrs by Hoechst 33342 staining based fluorescence microscopy; assay type: ADME, cell-based; settings: t-24, 4 h; method in brief: as §1
[24] = Stability at -4 degC for 2 months; assay type: physicochemical; settings: 1461 h
Method in brief: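 Photosensitizer formulations in Tween80 or Pluronic F-127 were stored at -4 °C, alongside a -20 °C set, for two months. Stability was judged by visible precipitation and change in pH.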

UMUC3 [25] = test: Photo-activated cytotoxicity against human UM-UC-3 cells assessed as reduction in cell viability preincubated for 24 hrs followed by 1 J/cm2 light irradiation and measured after 48 hrs formulated with 1% tween 80 solution by MTT assay; assay type: functional, cell-based; settings: UMUC3, light or radiation study; method in brief: as §2
[26] = Drug accumulation in mitochondria of human UM-UC-3 cells at 500 nM formulated with 1% tween 80 solution after 24 hrs by mitotracker red based fluorimetry; assay type: ADME; settings: umuc3, 24 h, 0.5 µM
[27] = Drug accumulation in mitochondria of human UM-UC-3 cells at 500 nM formulated with 2% pluronic F-127 solution after 24 hrs by mitotracker red based fluorimetry; assay type: ADME; settings: umuc3, 24 h, 0.5 µM
[28] = Drug uptake in human UM-UC-3 cells assessed as increase in gray value intensity at 500 nM after 48 hrs in absence of gleevec by Hoechst 33342 staining based fluorescence microscopy; assay type: ADME, cell-based; settings: umuc3, 24 h, 0.5 µM, in the assay text read “24 hrs” for “48 hrs”; method in brief: as §3
[29] = Drug accumulation in lysosomes of human T24 cells at 500 nM formulated with 1% tween 80 solution after 24 hrs by lysosphere green based fluorimetry; assay type: ADME, subcellular, Lysosome; settings: t-24, 24 h, 0.5 µM

| Drug uptake [1] | Drug uptake [3] | inhibition [6] | Drug uptake [7] | Drug uptake [8] | Drug uptake [11] | Drug uptake [14] | inhibition [15] | Drug uptake [16] | Drug uptake [17] | inhibition [18] | Drug uptake [19] | Drug uptake [20] | SMILES | Activity (UMUC3 [2]) | fold change (FC) (UMUC3 [4]) | IC50 (UMUC3 [5]) [µM] | IC50 (T-24 [9]) [µM] | Activity (T-24 [10]) | Time [12] | K [13] | further results |
| --- | --- | --- | --- | --- | --- | --- | --- | --- | --- | --- | --- | --- | --- | --- | --- | --- | --- | --- | --- | --- | --- |
| Active | Active | Active | Active | Active | Active | Active | inactive | Active | Active | inactive | Active | Active | CCC1=C(C)c2cc3[nH]c(cc4nc(c5c6[nH]c(cc1n2)c(C)c6C(=O)C5)[C@@H](CCC(=O)OC)[C@@H]4C)c(C)c3C(C)OCc1cccc(I)c1 (stereo partly drawn) | Non-Toxic | 2.5 | 0.2 | 0.177 | Non-Toxic | 1 nanoseconds | 1 ×10⁹ /s | Stability [21]: Stable; Drug uptake [22]: Active; Drug uptake [23]: Active; Stability [24]: Stable; IC50 (UMUC3 [25]): 0.0952 µM; Drug uptake [26]: Active; Drug uptake [27]: Active; Drug uptake [28]: Active; Drug uptake [29]: Active |
| Active | Not Active | Active | Active | Active | Active | Active | Active | Active | Active | Active | Not Active | Active | CCC1=C(C)c2cc3[nH]c(cc4nc(c5c6[nH]c(cc1n2)c(C)c6C(=O)C5)[C@@H](CCC(=O)NCc1cccc(I)c1)[C@@H]4C)c(C)c3C(C)OCc1cccc(C#Cc2cccc(Nc3ncnc4cc(OCCOC)c(OCCOC)cc34)c2)c1 (stereo partly drawn) | Non-Toxic | 0.9 | 0.326 | 1.26 | Non-Toxic | 83 pS | 1.2 ×10¹⁰ /s | Stability [21]: Stable; Drug uptake [22]: Active; Drug uptake [23]: Active; Stability [24]: Stable; IC50 (UMUC3 [25]): 0.608 µM; Drug uptake [26]: Active; Drug uptake [27]: Active; Drug uptake [28]: Not Active; Drug uptake [29]: Active |
